Laboratory results reported in ChEMBL document CHEMBL3414528, “Novel naftopidil-related derivatives and their biological effects as alpha1-adrenoceptors antagonists and antiproliferative agents” (Eur J Med Chem, 2015).
Active and inactive are the calls of the source. The rule behind the calls is not given here.

How the values were obtained:
[1] = Cell cycle arrest in human PC3 cells assessed as accumulation at G2/M phase at 5 uM after 24 hrs by propidium iodide staining-based flow cytometry (reference value: 33.04%); assay type: functional; details: PC-3
How it was run: (§1)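 PC-3 cells given compound at 5, 10, 15, 20 or 30 μM, or 0.1% DMSO vehicle, for 24 h; stained with propidium iodide and analysed by flow cytometry for G0/G1, S and G2/M fractions.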

[2] = Cell cycle arrest in human PC3 cells assessed as accumulation at G0/G1 phase at 10 uM after 24 hrs by propidium iodide staining-based flow cytometry (reference value: 39.20%); assay type: functional; details: PC-3; how it was run: as §1
[3] = Cell cycle arrest in human PC3 cells assessed as accumulation at S phase at 10 uM after 24 hrs by propidium iodide staining-based flow cytometry (reference value: 27.26%); assay type: functional; details: PC-3; how it was run: as §1
[4] = Cell cycle arrest in human PC3 cells assessed as accumulation at G2/M phase at 10 uM after 24 hrs by propidium iodide staining-based flow cytometry (reference value: 33.04%); assay type: functional; details: PC-3; how it was run: as §1
[5] = Cell cycle arrest in human PC3 cells assessed as accumulation at G0/G1 phase at 15 uM after 24 hrs by propidium iodide staining-based flow cytometry (reference value: 39.20%); assay type: functional; details: PC-3; how it was run: as §1
[6] = Cell cycle arrest in human PC3 cells assessed as accumulation at G2/M phase at 15 uM after 24 hrs by propidium iodide staining-based flow cytometry (reference value: 33.04%); assay type: functional; details: PC-3; how it was run: as §1
[7] = Cell cycle arrest in human PC3 cells assessed as accumulation at G0/G1 phase at 20 uM after 24 hrs by propidium iodide staining-based flow cytometry (reference value: 39.20%); assay type: functional; details: PC-3; how it was run: as §1
[8] = Cell cycle arrest in human PC3 cells assessed as accumulation at S phase at 20 uM after 24 hrs by propidium iodide staining-based flow cytometry (reference value: 27.26%); assay type: functional; details: PC-3; how it was run: as §1
[9] = Cell cycle arrest in human PC3 cells assessed as accumulation at S phase at 30 uM after 24 hrs by propidium iodide staining-based flow cytometry (reference value: 27.26%); assay type: functional; details: PC-3; how it was run: as §1
[10] = Cell cycle arrest in human PC3 cells assessed as accumulation at G2/M phase at 30 uM after 24 hrs by propidium iodide staining-based flow cytometry (reference value: 33.04%); assay type: functional; details: PC-3; how it was run: as §1
PC-3 [11] = experiment: Induction of apoptosis in human PC3 cells assessed as early apoptotic cells at 5 uM after 24 hrs by annexin V/propidium iodide staining-based flow cytometry (reference value: 5.7%); assay type: functional
How it was run: (§2)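 Phosphatidylserine exposure in PC-3 cells after 24 h at 0, 5, 10, 20 or 30 μM, by Alexa Fluor 488 annexin V/PI double staining and flow cytometry; early apoptotic = AV+/PI−, late apoptotic or dead = AV+/PI+.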

PC-3 [12] = experiment: Induction of apoptosis in human PC3 cells assessed as late apoptotic cells at 5 uM after 24 hrs by annexin V/propidium iodide staining-based flow cytometry (reference value: 2.1%); assay type: functional; how it was run: as §2
PC-3 [13] = experiment: Induction of apoptosis in human PC3 cells assessed as early apoptotic cells at 10 uM after 24 hrs by annexin V/propidium iodide staining-based flow cytometry (reference value: 5.7%); assay type: functional; how it was run: as §2
PC-3 [14] = experiment: Induction of apoptosis in human PC3 cells assessed as late apoptotic cells at 10 uM after 24 hrs by annexin V/propidium iodide staining-based flow cytometry (reference value: 2.1%); assay type: functional; how it was run: as §2
PC-3 [15] = experiment: Induction of apoptosis in human PC3 cells assessed as early apoptotic cells at 20 uM after 24 hrs by annexin V/propidium iodide staining-based flow cytometry (reference value: 5.7%); assay type: functional; how it was run: as §2
PC-3 [16] = experiment: Induction of apoptosis in human PC3 cells assessed as late apoptotic cells at 30 uM after 24 hrs by annexin V/propidium iodide staining-based flow cytometry (reference value: 2.1%); assay type: functional; how it was run: as §2
PC-3 [17] = experiment: Induction of apoptosis in human PC3 cells assessed as total apoptotic cells at 5 uM after 24 hrs by annexin V/propidium iodide staining-based flow cytometry; assay type: functional; how it was run: as §2
PC-3 [18] = experiment: Induction of apoptosis in human PC3 cells assessed as total apoptotic cells at 30 uM after 24 hrs by annexin V/propidium iodide staining-based flow cytometry; assay type: functional; how it was run: as §2
[19] = Induction of apoptosis in human PC3 cells assessed as upregulation of Bax expression after 24 hrs by Western blotting analysis; assay type: functional, cell-based; details: PC-3
How it was run: (§3)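 PC-3 cells exposed for 24 h to 0, 1, 5, 10, 20 or 30 μM; Bax, Bcl-2 and activated caspase-3 measured by Western blot, reported as Bax/Bcl-2 value.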

[20] = Induction of apoptosis in human PC3 cells assessed as upregulation of Bcl2 expression after 24 hrs by Western blotting analysis; assay type: functional, cell-based; details: PC-3, in the assay text read “upregulation of Bax/Bcl2 ratio” for “upregulation of Bcl2 expression”; how it was run: as §3
PC-3 [21] = experiment: Antiproliferative activity against human PC3 cells assessed as reduction in cell viability at 1.5 to 100 uM by WST-8 assay in presence of 50 uM of norepinephrine; assay type: functional, cell-based
How it was run: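 PC-3 cells treated with compound at 100, 75, 50, 25, 12.5, 6.25, 3.0 and 1.5 μM alone or together with norepinephrine (20 or 50 μM); viability by WST-8. Mean ± SEM, two-way ANOVA with post-hoc tests.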

[22] = target: T1, Alpha-1D adrenergic receptor (Rattus norvegicus, UniProt P23944); experiment: Antagonist activity at Sprague-Dawley rat thoracic aorta adrenergic alpha-1D receptor after 20 mins; details: read-out: pA2 (converted)
T1 sequence (P23944 whole entry): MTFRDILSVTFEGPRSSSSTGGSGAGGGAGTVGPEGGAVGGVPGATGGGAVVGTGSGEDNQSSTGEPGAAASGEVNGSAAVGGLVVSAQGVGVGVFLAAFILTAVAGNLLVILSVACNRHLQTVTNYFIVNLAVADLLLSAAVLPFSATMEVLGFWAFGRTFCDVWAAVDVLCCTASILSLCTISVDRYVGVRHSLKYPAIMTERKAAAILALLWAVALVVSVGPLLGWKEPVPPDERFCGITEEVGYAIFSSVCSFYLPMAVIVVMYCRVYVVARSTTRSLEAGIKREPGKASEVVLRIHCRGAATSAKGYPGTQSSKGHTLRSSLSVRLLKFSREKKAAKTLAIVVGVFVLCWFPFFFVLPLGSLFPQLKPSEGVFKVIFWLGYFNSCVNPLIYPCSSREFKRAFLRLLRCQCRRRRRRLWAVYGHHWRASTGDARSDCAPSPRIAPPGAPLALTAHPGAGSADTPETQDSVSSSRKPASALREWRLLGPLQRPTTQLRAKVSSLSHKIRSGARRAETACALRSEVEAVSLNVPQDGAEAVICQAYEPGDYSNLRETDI
How it was run: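 Isolated rat tissues (prostatic vas deferens, spleen, thoracic aorta) contracted with cumulative norepinephrine; concentration-response curves recorded in presence of increasing antagonist concentrations, antagonism read as rightward curve shift. Mean ± SEM of five to eight separate experiments.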

Rattus norvegicus [23] = species on record: Rattus norvegicus; experiment: Selectivity ratio for Sprague-Dawley rat thoracic aorta adrenergic alpha-1D receptor to Sprague-Dawley rat spleen adrenergic alpha-1B receptor; assay type: tissue-based
DU-145 = experiment: Cytotoxicity against human DU145 cells after 48 hrs by WST-8 assay; assay type: functional, cell-based; details: DU-145, 48 h
LNCaP = experiment: Cytotoxicity against human LNCAP cells after 48 hrs by WST-8 assay; assay type: functional, cell-based
Rattus norvegicus [24] = species on record: Rattus norvegicus; experiment: Selectivity ratio for Sprague-Dawley rat prostatic vas deferens adrenergic alpha-1A receptor to Sprague-Dawley rat spleen adrenergic alpha-1B receptor

Kb [22]: 0.00275 µM
SMILES: COc1ccccc1N1CCN(CCCNC(=O)c2cc3ccccc3n2Cc2ccccc2)CC1
Activity [1]: 33.5% | Activity [2]: 58.5% | Activity [3]: 15.2% | Activity [4]: 26.5% | Activity [5]: 70.6% | Activity [6]: 14.9% | Activity [7]: 61.6% | Activity [8]: 22.2% | Activity [9]: 20.9% | Activity [10]: 41.7% | Activity (PC-3 [11]): 20.2% | Activity (PC-3 [12]): 3.5% | Activity (PC-3 [13]): 41.9% | Activity (PC-3 [14]): 9.2% | Activity (PC-3 [15]): 44.9% | Activity (PC-3 [16]): 32.6% | Activity (PC-3 [17]): 23.7% | Activity (PC-3 [18]): 83% | Activity [19]: Dose-dependent effect | Activity [20]: Dose-dependent effect | Activity (PC-3 [21]): inactive | Ratio (Rattus norvegicus [23]): 47.9 | IC50 (DU-145): 33.3 µM | IC50 (LNCaP): 25.5 µM | Ratio (Rattus norvegicus [24]): 19.1
